In ChEMBL document CHEMBL5653614, “Rescue of fragile X syndrome phenotypes in Fmr1 KO mice by the small-molecule PAK inhibitor FRAX486” (Proc Natl Acad Sci U S A, 2013):
Calls of active or inactive are those of the source. The rule behind the calls is not given here.

Tests used:
Mus musculus [1] = experiment: Protective activity in Fmr1 knockout FVB.129P2-Fmr1tm1Cgr/J mouse model of Fragile X syndrome assessed as decrease in counterclockwise revolutions at 20 mg/kg, sc for 5 days by open field assay; format: functional, organism-based; conditions: time 5.0 day
Outline: (§1)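 Adult male WT and Fmr1 KO mice dosed s.c. at 20 mg/kg or vehicle for 5 d; tested 4–5.5 h after dosing. Single mouse in a novel open field for 30 min, tracked by infrared sensors in 1-min bins; bar-graph values averaged over minutes 18–30. Mice beyond 2 SD in total distance, or immobile for 5 consecutive minutes, were excluded.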

Mus musculus [2] = experiment: Protective activity in Fmr1 knockout FVB.129P2-Fmr1tm1Cgr/J mouse model of Fragile X syndrome assessed as increase in testicular weight at 20 mg/kg, sc for 21 days; format: functional, organism-based; conditions: time 21.0 day
Mus musculus [3] = experiment: Protective activity in Fmr1 knockout FVB.129P2-Fmr1tm1Cgr/J mouse assessed as decrease in apical dendritic spine density in layer II/III pyramidal neurons segment 7 at 20 mg/kg, sc and measured after 8 hrs by Golgi-Cox technique analysis; format: functional, organism-based
Outline: (§2)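 Adult male WT and Fmr1 KO FVB mice given 20 mg/kg s.c. or vehicle; brains collected 8 h later and Golgi stained. Apical dendrites of layer II/III pyramidal neurons in temporal cortex, originating 50–100 µm from the soma, were divided into ten 10-µm segments and spines counted. 40–60 neurons from 4–6 mice per group; one-way ANOVA.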

Mus musculus [4] = experiment: Protective activity in Fmr1 knockout FVB.129P2-Fmr1tm1Cgr/J mouse assessed as decrease in apical dendritic spine density in layer II/III pyramidal neurons segment 5 at 20 mg/kg, sc and measured after 8 hrs by Golgi-Cox technique analysis; format: functional, organism-based; outline: as §2
Mus musculus [5] = experiment: Protective activity in Fmr1 FVB.129P2-Pde6b+ Tyr c-ch/AntJ wild type mouse assessed as change in basal dendritic spine density in cortical neuron at 20 mg/kg, sc and measured after 8 hrs by Golgi-Cox technique analysis; format: functional, organism-based; conditions: Cortical neurone
[6] = biological target: Serine/threonine-protein kinase PAK 3 (Homo sapiens, UniProt O75914); experiment: Inhibition of PAK3 (unknown origin) by Z'-LYTE functional assay
Serine/threonine-protein kinase PAK 3, sequence (O75914 whole entry, canonical isoform): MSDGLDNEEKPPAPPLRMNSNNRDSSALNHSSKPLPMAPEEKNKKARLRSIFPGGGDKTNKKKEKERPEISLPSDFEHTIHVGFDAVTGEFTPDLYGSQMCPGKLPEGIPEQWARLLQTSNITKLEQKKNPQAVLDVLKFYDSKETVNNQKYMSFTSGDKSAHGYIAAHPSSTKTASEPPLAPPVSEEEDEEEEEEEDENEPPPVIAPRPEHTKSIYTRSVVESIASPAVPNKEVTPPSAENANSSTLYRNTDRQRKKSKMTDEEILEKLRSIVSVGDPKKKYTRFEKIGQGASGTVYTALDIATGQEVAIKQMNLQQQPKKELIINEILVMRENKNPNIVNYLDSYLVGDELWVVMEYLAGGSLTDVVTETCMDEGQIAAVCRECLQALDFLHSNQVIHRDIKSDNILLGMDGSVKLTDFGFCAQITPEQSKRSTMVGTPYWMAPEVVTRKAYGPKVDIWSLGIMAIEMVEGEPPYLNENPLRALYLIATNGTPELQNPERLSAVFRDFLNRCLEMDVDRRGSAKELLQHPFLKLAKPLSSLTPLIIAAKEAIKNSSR
Outline: (§3)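 Full-length PAK isoforms phosphorylating an optimized peptide substrate in a Z-LYTE biochemical kinase assay, 10-point inhibitor titration. Duplicates (n = 2, mean ± SEM) plotted semilog; IC50 from a variable-slope sigmoidal dose–response fit.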

Mus musculus [7] = experiment: Protective activity in FVB.129P2-Pde6b+ Tyr c-ch/AntJ wild type mouse assessed as decrease in time spent in moving at 20 mg/kg, sc for 5 days and measured for 30 mins by open field assay; format: functional, organism-based; conditions: time 5.0 day; outline: as §1
Mus musculus [8] = experiment: (§4) Anti-seizure activity against 124dB loud auditory stimulus induced Fmr1 knockout FVB.129P2-Fmr1tm1Cgr/J mouse model of audiogenic seizure assessed as decrease in sound-induced seizure at 20 mg/kg,sc for 8 hrs followed by audiogenic seizure induction by audiogenic seizure assay (Rvb=100%); format: functional; design: scale not given: the % may be the effect or the level left
Outline: (§5)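 Adult male mice (10–17 wk). Single s.c. dose (0, 10, 20 or 30 mg/kg) in 20% (wt/vol) hydroxypropyl-β-cyclodextrin vehicle; AGS induced 8 h later. Mouse acclimated 2 min in a clear acrylic two-chamber box, then exposed to a 124 dB sound. Scored as percentage of animals showing each sequential phase (wild running, seizure, death by respiratory arrest); χ2 test against vehicle.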

Mus musculus [9] = experiment: Protective activity in Fmr1 knockout FVB.129P2-Fmr1tm1Cgr/J mouse model of Fragile X syndrome assessed as motor coordination at 20 mg/kg, sc and measured for 4 to 5.25 hrs by rotarod test; format: functional, organism-based; conditions: time 4-5.25 hrs
Outline: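 Adult male Fmr1 KO mice (FVB background, 10–17 wk old) got FRAX486 s.c. at 20 mg/kg as a 2 mg/mL solution in 20% (wt/vol) hydroxypropyl-β-cyclodextrin; vehicle-only controls. Rotarod was run 4–5.5 h after dosing. Latency to fall or jump off the rotating cylinder was recorded, with a maximum of 3 min. Three trials 30–40 min apart were averaged per mouse.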

[10] = biological target: Serine/threonine-protein kinase PAK 2 (Homo sapiens, UniProt Q13177); experiment: Inhibition of PAK2 (unknown origin) by Z'-LYTE functional assay; outline: as §3
Serine/threonine-protein kinase PAK 2, sequence (Q13177 whole entry): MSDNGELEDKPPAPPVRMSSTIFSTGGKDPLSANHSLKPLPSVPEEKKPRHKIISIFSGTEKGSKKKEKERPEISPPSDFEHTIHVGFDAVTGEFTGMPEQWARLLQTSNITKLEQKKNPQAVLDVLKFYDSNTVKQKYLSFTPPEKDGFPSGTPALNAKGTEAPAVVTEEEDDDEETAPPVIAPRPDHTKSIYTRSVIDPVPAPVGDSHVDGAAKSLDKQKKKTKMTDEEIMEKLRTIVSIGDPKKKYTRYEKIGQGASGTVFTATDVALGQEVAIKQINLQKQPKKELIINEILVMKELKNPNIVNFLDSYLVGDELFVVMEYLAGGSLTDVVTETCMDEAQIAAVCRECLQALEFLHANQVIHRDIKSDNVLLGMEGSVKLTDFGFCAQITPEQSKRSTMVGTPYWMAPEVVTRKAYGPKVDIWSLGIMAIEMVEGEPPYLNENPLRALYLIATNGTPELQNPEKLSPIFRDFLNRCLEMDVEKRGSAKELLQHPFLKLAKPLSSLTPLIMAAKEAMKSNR

Mus musculus [11] = experiment: Protective activity in Fmr1 knockout FVB.129P2-Fmr1tm1Cgr/J mouse assessed as decrease in apical dendritic spine density in layer II/III pyramidal neurons segment 3 at 20 mg/kg, sc and measured after 8 hrs by Golgi-Cox technique analysis; format: functional, organism-based; outline: as §2
[12] = Drug concentration in FVB.129P2 mouse brain at 20 mg/kg,sc and measured from 8 to 18 hrs by LC-MS/MS analysis; format: ADME, organism-based; conditions: in vivo, time 8-18 hrs
Outline: (§6)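 WT FVB.129P2 mice got one s.c. injection of 20 mg/kg (2 mg/mL in 20% hydroxypropyl-β-cyclodextrin). Blood and forebrain were collected at time points from 15 min to 24 h. Forebrain was weighed, snap-frozen and homogenized in 2 volumes of cold PBS. Drug quantified by LC-MS/MS. n = 2–3, mean ± SEM.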

Mus musculus [13] = experiment: Anti-seizure activity against 124dB loud auditory stimulus induced Fmr1 FVB.129P2-Pde6b+ Tyr c-ch/AntJ wild type mouse model of audiogenic seizure assessed as decrease in sound-induced death due to respiratory arrest at 20 mg/kg,sc for 8 hrs followed by audiogenic seizure induction by audiogenic seizure assay; format: functional, organism-based; outline: as §5
Mus musculus [14] = experiment: Protective activity in FVB.129P2-Pde6b+ Tyr c-ch/AntJ wild type mouse assessed as decrease in counterclockwise revolutions at 20 mg/kg, sc for 5 days by open field assay; format: functional, organism-based; conditions: time 5.0 day; outline: as §1
Mus musculus [15] = experiment: Protective activity in Fmr1 FVB.129P2-Pde6b+ Tyr c-ch/AntJ wild type mouse assessed as change in apical dendritic spine density in cortical neuron at 20 mg/kg, sc and measured after 8 hrs by Golgi-Cox technique analysis; format: functional, organism-based; conditions: Cortical neurone
Mus musculus [16] = experiment: Protective activity in FVB.129P2-Pde6b+ Tyr c-ch/AntJ wild type mouse assessed as increase in testicular weight at 20 mg/kg, sc for 21 days; format: functional, organism-based; conditions: time 21.0 day
[17] = Drug concentration in FVB.129P2 mouse plasma at 20 mg/kg,sc and measured upto 18 hrs by LC-MS/MS analysis; format: ADME, organism-based; outline: as §6
[18] = biological target: Serine/threonine-protein kinase PAK 4 (Homo sapiens, UniProt O96013); experiment: Inhibition of PAK4 (unknown origin) by Z'-LYTE functional assay; outline: as §3
Serine/threonine-protein kinase PAK 4, sequence (O96013 whole entry): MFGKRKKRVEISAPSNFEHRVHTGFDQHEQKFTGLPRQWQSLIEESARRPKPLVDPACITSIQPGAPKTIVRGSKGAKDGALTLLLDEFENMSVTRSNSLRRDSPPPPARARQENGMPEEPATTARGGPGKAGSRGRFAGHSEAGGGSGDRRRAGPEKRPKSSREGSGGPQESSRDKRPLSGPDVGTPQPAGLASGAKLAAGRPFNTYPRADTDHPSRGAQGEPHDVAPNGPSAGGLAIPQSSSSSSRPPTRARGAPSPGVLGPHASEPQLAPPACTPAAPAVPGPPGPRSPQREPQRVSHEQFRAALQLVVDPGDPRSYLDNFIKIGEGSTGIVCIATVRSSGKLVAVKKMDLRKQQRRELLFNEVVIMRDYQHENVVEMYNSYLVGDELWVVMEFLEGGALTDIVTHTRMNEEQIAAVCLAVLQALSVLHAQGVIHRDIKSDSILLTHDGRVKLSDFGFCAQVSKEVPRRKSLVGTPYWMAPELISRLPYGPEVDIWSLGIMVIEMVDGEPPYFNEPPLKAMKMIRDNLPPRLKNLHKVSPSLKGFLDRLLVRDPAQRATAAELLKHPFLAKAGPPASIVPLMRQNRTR

Mus musculus [19] = experiment: Protective activity in Fmr1 knockout FVB.129P2-Fmr1tm1Cgr/J mouse assessed as change in basal dendritic spine density in cortical neuron at 20 mg/kg, sc and measured after 8 hrs by Golgi-Cox technique analysis; format: functional, organism-based; conditions: Cortical neurone
Mus musculus [20] = experiment: as §4, with “sound-induced wild running” for “sound-induced seizure”, “at 10” for “at 20”, “for 5 days” for “for 8 hrs”, “induction after 8 hrs post-treatment” for “induction”; format: functional; design: scale not given: the % may be the effect or the level left; conditions: time 5 day
Outline: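 Adult male Fmr1 KO mice given 10 or 20 mg/kg s.c. daily for 5 d in 20% hydroxypropyl-β-cyclodextrin vehicle. AGS assay run 8 h after the final injection: 2 min acclimation in an acrylic chamber, then a 124 dB auditory stimulus. Incidence of wild running and seizure recorded; χ2 comparison with vehicle.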

[21] = Drug concentration in FVB.129P2 mouse brain at 20 mg/kg,sc and measured after 1 hrs by LC-MS/MS analysis; format: ADME, organism-based; conditions: read-out: Ct; outline: as §6

- IC50 [6]: 55.3 nM
- IC50 [10]: 39.5 nM
- Ct [12]: 951 ng/g
- concentration at 18 h [17]: > 100 ng/mL
- IC50 [18]: 779 nM
- concentration at 1 h [21]: 155 ng/g
SMILES: CCn1c(=O)c(-c2ccc(Cl)cc2Cl)cc2cnc(Nc3ccc(N4CCNCC4)c(F)c3)nc21
- Activity (Mus musculus [1]): Active
- Activity (Mus musculus [2]): inactive
- Activity (Mus musculus [3]): inactive
- Activity (Mus musculus [4]): inactive
- Activity (Mus musculus [5]): inactive
- Activity (Mus musculus [7]): Active
- Activity (Mus musculus [8]): 25%
- Activity (Mus musculus [9]): inactive
- Activity (Mus musculus [11]): Active
- Activity (Mus musculus [13]): inactive
- Activity (Mus musculus [14]): Active
- Activity (Mus musculus [15]): inactive
- Activity (Mus musculus [16]): inactive
- Activity (Mus musculus [19]): inactive
- Activity (Mus musculus [20]): 75%
